The target in assay [1] is thrombin (Homo sapiens, UniProt P00734). In words: Sensor cleavage during CaCl2-activated clotting of human plasma/serum. The assay is classed as biochemical. The conditions noted are these: control human plasma + CaCl2, PEG-T1Q sensor.
Assay [2] addresses recombinant human MMP9 (Homo sapiens, UniProt P14780). In words: In vitro cleavage assay. The assay is classed as biochemical. The conditions noted are these: inhibitor 5 μM final, ~100 nM MMP9, PEG-M1Q 1 μM by peptide. A digest of the protocol: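 Quenched fluorogenic PEG-peptide substrate at 1 × 10^-6 M by peptide, incubated with recombinant human MMP9 (≈100 × 10^-9 M working concentration), with or without MMP inhibitor. Fluorescence dequenching monitored over time on a microplate reader.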

Sequence of recombinant human MMP9 (P14780 94-707): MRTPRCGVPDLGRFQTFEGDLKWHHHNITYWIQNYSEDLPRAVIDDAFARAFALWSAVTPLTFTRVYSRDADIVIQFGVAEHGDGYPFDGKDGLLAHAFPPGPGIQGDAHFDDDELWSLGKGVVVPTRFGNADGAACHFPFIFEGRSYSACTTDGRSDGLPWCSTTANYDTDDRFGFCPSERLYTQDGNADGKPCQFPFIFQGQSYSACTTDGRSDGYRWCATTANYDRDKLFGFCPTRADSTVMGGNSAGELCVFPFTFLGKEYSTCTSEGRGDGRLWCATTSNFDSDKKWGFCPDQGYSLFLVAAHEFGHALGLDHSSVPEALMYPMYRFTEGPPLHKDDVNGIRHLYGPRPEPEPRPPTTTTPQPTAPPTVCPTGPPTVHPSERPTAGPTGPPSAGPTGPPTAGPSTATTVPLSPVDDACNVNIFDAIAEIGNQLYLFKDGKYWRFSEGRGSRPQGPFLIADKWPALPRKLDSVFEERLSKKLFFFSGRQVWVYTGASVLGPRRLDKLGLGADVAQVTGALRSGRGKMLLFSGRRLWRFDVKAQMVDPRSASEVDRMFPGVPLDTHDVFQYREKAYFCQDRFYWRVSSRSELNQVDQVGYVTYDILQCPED

As for `CC1CNc2c(cccc2S(=O)(=O)N[C@@H](CCCNC(=N)N)C(=O)N2CC[C@@H](C)C[C@@H]2C(=O)O)C1` (some centres unmarked) [Argatroban], the “effect of thrombin inhibitor on CaCl2-induced fluorescence increase of PEG-T1Q” value in assay [1] is reported as “eliminated the fluorescence increase”.

As to `CNC(=O)[C@@H](NC(=O)[C@H](CC(C)C)[C@H](O)C(=O)NO)C(C)(C)C` [Marimastat], in assay [2], the “effect of MMP inhibitor on MMP9 proteolysis of PEG-M1Q” value is “abrogated”.

The values above are taken from PMC5914179 (Advanced functional materials, 2016).
